The text below walks through data of ChEMBL document CHEMBL4428067, “Drug Discovery against Psoriasis: Identification of a New Potent FMS-like Tyrosine Kinase 3 (FLT3) Inhibitor, 1-(4-((1H-Pyrazolo[3,4-d]pyrimidin-4-yl)oxy)-3-fluorophenyl)-3-(5-(tert-butyl)isoxazol-3-yl)urea, That Showed Potent Activity in a Psoriatic Animal Model” (J Med Chem, 2016).

Assay [1] is filed under the species Mus musculus. The assay can be described thus: Antipsoriatic activity in K14-VEGF transgenic mouse model of psoriasis assessed as upper left quadrant DC cells expressing FLT3 and CD11c in psoriatic plaque lesion at 0.05% applied tropically over lesion for continuous 29 days by flow cytometric analysis (reference value: 9.62%). Format: functional. For orientation: A flow cytometer gives signals particle by particle.

Assay [2] concerns the target T1, Receptor-type tyrosine-protein kinase FLT3 (Mus musculus) (UniProt Q00342).
T1 sequence (whole entry): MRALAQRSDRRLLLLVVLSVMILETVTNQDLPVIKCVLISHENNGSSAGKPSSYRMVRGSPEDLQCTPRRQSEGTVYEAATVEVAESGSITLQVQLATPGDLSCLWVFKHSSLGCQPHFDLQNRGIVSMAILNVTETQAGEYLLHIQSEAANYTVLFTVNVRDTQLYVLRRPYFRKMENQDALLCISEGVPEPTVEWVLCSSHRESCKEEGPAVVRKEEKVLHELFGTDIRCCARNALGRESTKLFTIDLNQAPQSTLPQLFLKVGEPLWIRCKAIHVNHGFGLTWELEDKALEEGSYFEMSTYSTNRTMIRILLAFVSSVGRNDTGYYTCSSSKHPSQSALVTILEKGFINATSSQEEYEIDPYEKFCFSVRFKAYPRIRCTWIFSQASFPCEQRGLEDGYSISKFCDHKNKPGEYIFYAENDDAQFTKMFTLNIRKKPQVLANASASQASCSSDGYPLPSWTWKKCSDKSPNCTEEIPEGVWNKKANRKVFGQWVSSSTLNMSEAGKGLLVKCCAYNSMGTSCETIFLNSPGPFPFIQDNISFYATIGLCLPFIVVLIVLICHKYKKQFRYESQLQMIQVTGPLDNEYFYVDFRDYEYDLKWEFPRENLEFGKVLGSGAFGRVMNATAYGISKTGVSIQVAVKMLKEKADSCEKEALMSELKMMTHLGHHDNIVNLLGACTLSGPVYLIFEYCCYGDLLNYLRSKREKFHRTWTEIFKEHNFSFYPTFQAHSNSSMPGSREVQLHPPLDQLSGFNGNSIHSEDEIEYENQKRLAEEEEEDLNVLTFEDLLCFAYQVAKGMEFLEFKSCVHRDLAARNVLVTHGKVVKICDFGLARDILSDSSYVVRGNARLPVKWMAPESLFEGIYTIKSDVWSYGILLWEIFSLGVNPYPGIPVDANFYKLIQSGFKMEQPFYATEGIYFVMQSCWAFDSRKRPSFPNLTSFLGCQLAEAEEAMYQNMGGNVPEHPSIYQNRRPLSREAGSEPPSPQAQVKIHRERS
The assay can be described thus: Inhibition of FLT3 in Balb/c mouse BMDCs assessed as suppression of FLT3L-induced pDC formation measured as upper right quadrant cells level treated on day 9 post 9 days of FLT3L-stimulation measured after 24 hrs by CD11c PerCP and CD45R/B220 FITC staining based flow cytometric analysis (reference value: 14.9%). The arrangement: scale not given: the % may be the effect or the level left. The procedure, abridged:
(§1)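 BALB/c bone marrow cells were cultured at 1×10^6/ml with FLT3L in supplemented RPMI-1640 for 9 days. Compound in DMSO or 0.1% DMSO was added on day 9 for 24 h. Cells were stained for 30 min with CD11c PerCP plus B220 FITC (pDC: CD11c+ B220+) or MHC II FITC (mDC: CD11c+ MHC II+), then analysed by flow cytometry. Three independent experiments.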

The species named for assay [3] is Mus musculus. Put plainly: Antipsoriatic activity in K14-VEGF transgenic mouse model of psoriasis assessed as upper left quadrant FLT3+/CD11c+/B220+ pDC cells in psoriatic plaque lesion at 0.05% applied tropically over lesion for continuous 29 days by flow cytometric analysis (reference value: 58.4%). The assay is classed as functional.
The species named for assay [4] is Mus musculus. The assay can be described thus: Antipsoriatic activity in K14-VEGF transgenic mouse model of psoriasis assessed as upper left quadrant DC cells expressing FLT3 and CD11c in psoriatic plaque lesion at 0.05% applied tropically over lesion for continuous 29 days by flow cytometric analysis (reference value: 8.83%). The assay is classed as functional.

The species entered for assay [5] is Mus musculus. Put plainly: Downregulation of IL17 expression in K14-VEGF transgenic mouse model of psoriasis at 0.05% applied tropically over lesion for 29 days by ELISA. Format: functional, organism-based. The procedure, abridged:
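K14-VEGF mice were treated for 29 days with 0.05% cream or vehicle, n=3 each. At termination, blood was held at 4 °C for 12 h and then centrifuged. Plasma IFN-γ and IL-17 were measured by ELISA, mean ± SD.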
Background: An ELISA detects its analyte on a solid surface through an enzyme-linked reagent.

The species named for assay [6] is Mus musculus. The assay can be described thus: Antipsoriatic activity in K14-VEGF transgenic mouse model of psoriasis assessed as reduction in epidermal thickness at 0.05% applied tropically over lesion for continuous 29 days by H and E staining method relative to vehicle control. The assay is classed as functional, organism-based. The procedure, abridged: (§2)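 Homozygous K14-VEGF mice, 3–4 months old, with moderate to serious psoriasis; n=3 per group. Cream with 0.05% compound or vehicle cream smeared on lesions. Head and neck tissue sections taken after 29 days of treatment and HE-stained. Baker pathological score from 5 random fields, given as mean and SD. Epidermal thickness from 8 random fields, given as mean ± SEM.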

The species named for assay [7] is Mus musculus. Put plainly: Antipsoriatic activity in K14-VEGF transgenic mouse model of psoriasis assessed as lower left quadrant DC cells expressing FLT3 and CD11c in psoriatic plaque lesion at 0.05% applied tropically over lesion for continuous 29 days by flow cytometric analysis (reference value: 72.7%). Format: functional.
The species entered for assay [8] is Mus musculus. Put plainly: Antipsoriatic activity in K14-VEGF transgenic mouse model of psoriasis assessed as lower left quadrant FLT3+/CD11c+/B220+ pDC cells in psoriatic plaque lesion at 0.05% applied tropically over lesion for continuous 29 days by flow cytometric analysis (reference value: 63.7%).
The species named for assay [9] is Mus musculus. The assay can be described thus: Antipsoriatic activity in K14-VEGF transgenic mouse model of psoriasis assessed as reduction in infiltrated lymphocytes at 0.05% applied tropically over lesion for continuous 29 days by H and E staining method relative to vehicle control. The assay is classed as functional, organism-based. The procedure, abridged: as §2

Assay [10] is filed under the species Mus musculus. The assay can be described thus: Antipsoriatic activity in K14-VEGF transgenic mouse model of psoriasis assessed as lower right quadrant FLT3+/CD11c+/B220+ pDC cells in psoriatic plaque lesion at 0.05% applied tropically over lesion for continuous 29 days by flow cytometric analysis (reference value: 0.52%). Format: functional.
The species named for assay [11] is Mus musculus. Put plainly: Antipsoriatic activity in K14-VEGF transgenic mouse model of psoriasis assessed as decrease in VEGF expression in psoriatic lesion at 0.05% applied tropically over lesion for continuous 29 days by immunohistochemical analysis relative to vehicle control. Format: functional. The arrangement: scale not given: the % may be the effect or the level left. The procedure, abridged: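 K14-VEGF mice were treated topically with 0.05% cream or vehicle for 29 days, n=3 per group. Ear skin was paraffin-embedded, cut into 4-µm sections and immunostained. Staining was quantified in 5 random fields, reported as mean ± SD.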

Assay [12] has as its target T1, Receptor-type tyrosine-protein kinase FLT3 (Mus musculus). The assay can be described thus: Inhibition of FLT3 in Balb/c mouse BMDCs assessed as suppression of FLT3L-induced mDC formation measured as upper right quadrant cells level treated on day 9 post 9 days of FLT3L-stimulation measured after 24 hrs by CD11c PerCP and I-A/I-E (MHC class II) FITC staining based flow cytometric analysis (reference value: 21%). The arrangement: scale not given: the % may be the effect or the level left. The procedure, abridged:
as §1

Calls of active or inactive are those of the source. No cut-off for these calls is given here.

Regarding `CC(C)(C)c1cc(NC(=O)Nc2ccc(Oc3ncnc4[nH]ncc34)c(F)c2)no1`, the Activity in the assay filed under Mus musculus [1] worked out at 3.22%; in assay [2] it was 7.84%; in the assay listed under Mus musculus [3], 79.4%; in the assay filed under Mus musculus [4], 5.18%; in the assay filed under Mus musculus [7] it was 89.5%; in the assay filed under Mus musculus [8], 89.9%. For the same compound, the Activity stood at 0% in the assay filed under Mus musculus [10], 90% in the assay filed under Mus musculus [11] and 16.7% in assay [12]. Also, the outcome in the assay listed under Mus musculus [5], in the assay filed under Mus musculus [6] and in the assay listed under Mus musculus [9] was Active.
